Assay results from ChEMBL document CHEMBL3994631, “Design, synthesis, structure-activity relationship and mechanism of action studies of a series of 4-chloro-1-phthalazinyl hydrazones as a potent agent against Leishmania braziliensis” (Eur J Med Chem, 2017).
Active and inactive are the calls of the source. The calls are words filed in the database; no cut-off is given here.

Tests used:
Leishmania braziliensis [1] = test: Inhibition of DHFR in Leishmania braziliensis MHOM/CO/87/UA301 promastigote forms assessed as growth inhibition at 10 uM after 72 hrs in presence of folinic acid by neubauer chamber method
Leishmania braziliensis [2] = test: Antileishmanial activity against Leishmania braziliensis MHOM/CO/87/UA301 promastigote forms isolated from infected Balb/c mouse assessed as induction of oxidative stress by measuring reduction in mitochondrial dehydrogenase activity at 20 uM after 30 to 180 mins by MTT assay; format: functional
Outline: (§1)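 10^6 promastigotes in 500 μL per well treated with 20 μM compound at 28 °C, with untreated wells for each time point; sampled between 30 and 180 min. Cells counted, then MTT added (50 μL of 5 mg/mL in PBS) for 4 h. Stopped with acidic isopropanol, read at 570 nm. Pmdh (%) taken relative to untreated parasites as 100%; triplicate.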

Leishmania braziliensis [3] = test: Antileishmanial activity against Leishmania braziliensis MHOM/CO/87/UA301 promastigote forms isolated from infected Balb/c mouse by neubauer chamber method; format: functional
Outline: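 Promastigotes seeded at 1x10^6/mL in LIT medium at 29 °C with 0.1–10 μM compound. Growth followed daily by Neubauer chamber counting; three independent experiments per concentration. EC50 obtained by nonlinear regression of concentration–response data.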

Leishmania braziliensis [4] = test: Antileishmanial activity against Leishmania braziliensis MHOM/CO/87/UA301 promastigote forms isolated from infected Balb/c mouse assessed as parasite growth inhibition at 20 uM after 96 hrs by MTT assay relative to control; format: functional; details: MHOM/CO/87/UA301, 96 h, read-out: GI
Outline: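 Promastigotes in LIT + 10% FBS at 2x10^6/mL exposed to a single 20 μM concentration for 96 h at 29 °C. MTT (1 mg/mL) added for 4 h in darkness, cells lysed with acidic isopropanol, read at 570 nm. Inhibition relative to untreated parasites; means of three independent experiments.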

[5] = Cytotoxicity against mouse BMDM assessed as reduction in cell viability after 48 hrs by MTT assay; format: cell-based; details: bone marrow-derived macrophages (BMDM), read-out: LC50
Outline: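 Mouse bone-marrow macrophages (BMDM) were differentiated in L-929 conditioned medium and kept at 37 °C, 5% CO2, 90% humidity. Cells at 5×10^4 cells/mL were exposed to compounds at 10 to 100 µM for 48 h. Read-out was MTT reduction as a percentage of control cells. LC50 is the mean of three independent experiments.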

Leishmania braziliensis [6] = test: Potency index, ratio of miltefosine EC50 to compound EC50 for Leishmania braziliensis MHOM/CO/87/UA301 promastigote forms isolated from infected Balb/c mouse; format: functional
[7] = Selectivity index, ratio of LC50 for mouse BMDM to EC50 for Leishmania braziliensis MHOM/CO/87/UA301 amastigote forms infected in mouse BMDM
Leishmania braziliensis [8] = test: Antileishmanial activity against Leishmania braziliensis MHOM/CO/87/UA301 promastigote forms isolated from infected Balb/c mouse assessed as induction of oxidative stress by measuring reduction in mitochondrial dehydrogenase activity at 20 uM by MTT assay; format: functional; details: TDE = time-dependent effect; outline: as §1
Leishmania braziliensis [9] = test: Antileishmanial activity against Leishmania braziliensis MHOM/CO/87/UA301 amastigote forms infected in mouse BMDM after 96 hrs by Giemsa staining based assay; format: functional; details: MHOM/CO/87/UA301, BMDM
Outline: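 BMDM mixed 1:10 with L. braziliensis promastigotes in DMEM + 10% FBS on glass coverslips, 18 h at 37 °C, 5% CO2. Medium then replaced with medium containing compound and incubated 96 h under the same conditions. Giemsa-stained macrophages counted for % total and % infected macrophages and amastigotes per macrophage; triplicate.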

Leishmania braziliensis [10] = test: Cytotoxicity against Leishmania braziliensis MHOM/CO/87/UA301 promastigote forms assessed as cell death at 20 uM after 30 mins by MTT assay; details: 0.5 h; outline: as §1
Leishmania braziliensis [11] = test: Antileishmanial activity against Leishmania braziliensis MHOM/CO/87/UA301 amastigote forms infected in mouse BMDM assessed as induction of nitrite production after 48 hrs by Griess assay; format: functional
Outline: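 Macrophages infected with L. braziliensis were incubated 48 h with compound at 0.08, 0.80 and 8.0 μM. Controls: untreated infected and uninfected macrophages, three wells each. Nitrite in supernatants measured by Griess reaction against a sodium nitrite standard (detection limit 1.56 μM). Triplicate; expressed as % of untreated infected macrophages.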

Leishmania braziliensis [12] = test: Inhibition of DHFR in Leishmania braziliensis MHOM/CO/87/UA301 promastigote forms assessed as growth inhibition at 0.5 uM after 72 hrs in presence of folinic acid by neubauer chamber method
Leishmania braziliensis [13] = test: Ratio of EC50 for Leishmania braziliensis MHOM/CO/87/UA301 amastigote forms infected in mouse BMDM to EC50 for Leishmania braziliensis MHOM/CO/87/UA301 promastigote forms; format: functional
Leishmania braziliensis [14] = test: Inhibition of CuZn-SOD in Leishmania braziliensis MHOM/CO/87/UA301 promastigote forms assessed as reduction in superoxide level at 0.012 to 1.2 uM after 30 mins by spectrophotometric based xanthine oxidase coupled enzyme assay
Outline: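 Promastigotes (4 million in 500 μL) treated at 0.012, 0.12 and 1.2 μM, then pelleted. Sonicated in STE buffer pH 7.8 and centrifuged; protein measured by Bradford. SOD activity read as NBT reduction by superoxide from xanthine/xanthine oxidase (8.4 U) with EDTA, Na2CO3 and albumin. 30 min at 27 °C, CuCl2 added, A595 measured; controls without xanthine oxidase; triplicate.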

Leishmania braziliensis [15] = test: Inhibition of DHFR in Leishmania braziliensis MHOM/CO/87/UA301 promastigote forms assessed as growth inhibition at 2 uM after 72 hrs in presence of folinic acid by neubauer chamber method

SMILES | EC50 (Leishmania braziliensis [3]) [µM] | inhibition of growth at 20 µM (Leishmania braziliensis [4]) [%] | further results
CCCCCCCCCCCCCCCCOP(=O)([O-])OCC[N+](C)(C)C [MILTEFOSINE] | 20 to 25 | 67.8 | inhibition (Leishmania braziliensis [1]): inactive; Activity (Leishmania braziliensis [2]): inactive; CC50 at 48 h [5]: 125 µM
Clc1nnc(N/N=C/c2ccco2)c2ccccc12 | ≥ 20 | 40.9 to 59.1 | –
C/C(=N\Nc1nnc(Cl)c2ccccc12)c1ccc(Cl)cc1Cl | > 20 | 37.5 | –
Clc1nnc(NN=Cc2ccc(Br)cc2)c2ccccc12 | > 20 | 17.2 | –
COc1cc([N+](=O)[O-])ccc1/C=N/Nc1nnc(Cl)c2ccccc12 | > 20 | 11.9 | –
O=[N+]([O-])c1cccc(/C=N/Nc2nnc(Cl)c3ccccc23)c1 | > 20 | 10.6 | –
O=[N+]([O-])c1ccc(C=NNc2nnc(Cl)c3ccccc23)s1 | 3.2 | 11.5 to 88.5 | Ratio EC50 (Leishmania braziliensis [6]): 8; CC50 at 48 h [5]: < 10 µM
Fc1ccc(/C=N/Nc2nnc(Cl)c3ccccc23)cc1 | > 20 | 17.8 | –
Clc1cccc(/C=N/Nc2nnc(Cl)c3ccccc23)c1 | > 20 | 7.03 | –
C/C(=N\Nc1nnc(Cl)c2ccccc12)c1cc(Cl)ccc1Cl | > 20 | 20 | –
Clc1nnc(N/N=C/c2cccc(Br)c2)c2ccccc12 | > 20 | 5.89 | –
O=[N+]([O-])c1ccc(C=NNc2nnc(Cl)c3ccccc23)o1 | 0.12 | 13.5 to 86.5 | Selectivity Index [7]: 23.7; Ratio EC50 (Leishmania braziliensis [6]): 208; Activity (Leishmania braziliensis [8]): Tde; EC50 (Leishmania braziliensis [9]): 590 nM; Activity (Leishmania braziliensis [10]): Non-Toxic; Activity (Leishmania braziliensis [11]): Dose-dependent effect; inhibition (Leishmania braziliensis [12]): inactive; Ratio EC50 (Leishmania braziliensis [13]): 4.9; inhibition (Leishmania braziliensis [14]): inactive; CC50 at 48 h [5]: 14 µM
Oc1ccccc1/C=N\Nc1nnc(Cl)c2ccccc12 | > 20 | 33.9 to 64.2 | –
CN(Cc1cnc2nc(N)nc(N)c2n1)c1ccc(C(=O)N[C@@H](CCC(=O)O)C(=O)O)cc1 | – | – | inhibition (Leishmania braziliensis [15]): Active

Now from value to compound, other results behind:

EC50 (Leishmania braziliensis [3]) [µM] | SMILES | inhibition of growth at 20 µM (Leishmania braziliensis [4]) [%] | further results
> 20 | C/C(=N\Nc1nnc(Cl)c2ccccc12)c1ccc([N+](=O)[O-])cc1 | 19.1 | –
> 20 | C/C(=N\Nc1nnc(Cl)c2ccccc12)c1ccc(Br)cc1 | 10.6 | –
> 20 | C/C(=N\Nc1nnc(Cl)c2ccccc12)c1ccc(O)cc1 | 22.9 | –
> 20 | Clc1nnc(N/N=C/c2ccccc2)c2ccccc12 | 8.46 | –
> 20 | C/C(=N\Nc1nnc(Cl)c2ccccc12)c1ccccc1 | 37 | –
> 20 | C/C(=N\Nc1nnc(Cl)c2ccccc12)c1cccc([N+](=O)[O-])c1 | 9.46 | –
> 20 | Clc1ccc(C=NNc2nnc(Cl)c3ccccc23)cc1 | 16.8 | –
< 20 | O=[N+]([O-])c1ccc(C=NNc2nnc(Cl)c3ccccc23)cc1 | 41.9 to 58.1 | –
